Screening results deposited in PubChem by Johns Hopkins Ion Channel Center.
Hits are enriched below; roughly 2.3% of the tested compounds scored in any of these assays.
TRPC6 act = activators of mouse TRPC6 channel; Q61143; HEK293-TRPC6 membrane potential dye fluorescence; hits give high values; B-score at 10 µM; 310,000 compounds, 0.13% hits; AID 2550;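 active means B-score of the integrated fluorescence ratio above library mean plus 3 SD, and starting fluorescence ratio within library mean plus 5 SD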;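 further: higher score means more depolarization so channel activation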
Target sequence (Q61143 whole entry, looked up): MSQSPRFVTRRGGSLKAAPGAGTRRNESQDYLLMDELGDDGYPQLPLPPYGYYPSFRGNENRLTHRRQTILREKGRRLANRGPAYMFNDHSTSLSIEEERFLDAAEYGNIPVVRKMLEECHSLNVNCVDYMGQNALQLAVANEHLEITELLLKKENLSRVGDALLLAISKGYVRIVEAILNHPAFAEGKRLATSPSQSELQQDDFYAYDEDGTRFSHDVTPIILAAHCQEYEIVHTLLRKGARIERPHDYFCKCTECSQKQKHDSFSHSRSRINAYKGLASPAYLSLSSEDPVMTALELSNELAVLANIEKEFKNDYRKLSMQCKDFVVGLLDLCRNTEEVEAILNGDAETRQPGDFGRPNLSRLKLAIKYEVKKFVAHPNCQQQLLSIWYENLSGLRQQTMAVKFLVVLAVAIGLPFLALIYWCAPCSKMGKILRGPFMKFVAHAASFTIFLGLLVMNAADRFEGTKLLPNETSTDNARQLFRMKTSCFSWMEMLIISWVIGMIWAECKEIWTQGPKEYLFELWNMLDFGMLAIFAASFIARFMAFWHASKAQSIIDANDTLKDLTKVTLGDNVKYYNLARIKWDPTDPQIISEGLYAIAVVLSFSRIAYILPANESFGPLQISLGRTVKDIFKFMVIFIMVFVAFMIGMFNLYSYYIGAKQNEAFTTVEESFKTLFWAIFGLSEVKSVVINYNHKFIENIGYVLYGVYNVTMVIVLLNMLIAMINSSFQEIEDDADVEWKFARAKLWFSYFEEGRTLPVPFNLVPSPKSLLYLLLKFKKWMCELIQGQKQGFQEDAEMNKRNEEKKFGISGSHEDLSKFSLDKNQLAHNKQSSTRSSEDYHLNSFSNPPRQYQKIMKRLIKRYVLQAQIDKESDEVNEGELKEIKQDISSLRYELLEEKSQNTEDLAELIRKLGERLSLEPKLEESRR
TRPC4 act = TRPC4 (mouse) channel activation. Q9QUQ5. HEK293 TRPC4beta/mu-opioid, Fluo4 calcium fluorescence; hits give high values. B-score at 10 µM. 310,000 compounds, 0.49% hits. AID 2237;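 active means B-score above 5 SD of library B-scores, and initial fluorescence ratio not above library mean plus 5 SD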;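 further: positive B-score marks a calcium rise read as TRPC4 activation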
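Technique: kinetic Fluo4 calcium fluorescence; Test system: TRPC4beta and mu-opioid receptor HEK293 stable cells; Measure: B-scored integrated calcium fluorescence ratio; Benchmarks: low control buffer alone, high control maximal DAMGO; Schedule: 45 min room-temperature Fluo4 loading, 110 s read.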
TRPC4 PAM = allosterically enhances the mouse TRPC4 cation channel; AID 2227; HEK293 TRPC4beta/mu-opioid, DAMGO EC20, Fluo-4 Ca2+ flux; hits give high values; 310,000 compounds, 0.42% hits; B-score at 10 µM; Q9QUQ5;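 active means B-score of calcium response area above 5 SD of library B-scores, with initial fluorescence ratio within 5 SD of library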;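 further: B-score of integrated fluorescence ratio over time as area under calcium response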
TRPC6 inhibitor = inhibitors of mouse TRPC6 channel. Q61143. HEK293-TRPC6, membrane potential dye, ACh-evoked depolarization; hits give low values. B-score at 10 µM. 310,000 compounds, 1.1% hits;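 active means B-score under library mean minus 3 SD, initial fluorescence not abnormally high, positive integrated signal ratio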;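 further: B-score derived from integrated fluorescence ratio over the kinetic read; more negative B-score means stronger inhibition of depolarization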
TRPC4 block = TRPC4 (mouse) channel inhibition. Q9QUQ5. HEK293 TRPC4beta/mu-opioid, DAMGO-evoked Fluo4 calcium flux; hits give low values. B-score at 10 µM. 300,000 compounds, 0.39% hits;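 active means B-score over 3 SD under the library average, no early fluorescence shift, positive overall ratio signal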
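material = TRPC4beta/mu-opioid receptor HEK293 cell line | probe or stimulus = sequential submaximal and maximal DAMGO stimulation | compound dosing = one concentration per compound | measured by = Fluo4 Ca2+ flux fluorescence | evaluation = integrated fluorescence ratio relative to baseline, converted to per-well B score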
TRPC4 spec 2 = second selectivity test of TRPC6 inhibitors: effect on mouse TRPC4; shares compounds with TRPC6 inhibitor; 920 compounds, 42% hits; AID 2776; inhibition, % at 10 µM; HEK293 TRPC4/MOR, membrane potential dye fluorescence; channel activated by saturating DAMGO dose;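 active means compounds whose fluorescence signal differed from control wells by over 3 SD, either direction, in both duplicate plates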
TRPC4 spec = selectivity of TRPC6 inhibitors: effect on mouse TRPC4; shares compounds with TRPC6 inhibitor; HEK293 TRPC4/mu-opioid, membrane potential fluorescence; activity change, negative = inhibition, % at 10 µM; 920 compounds, 61% hits; AID 2777;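 active means rise or fall in signal beyond 3 SD of buffer-only wells in both replicate plates, either sign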;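 further: integrated kinetic ratio of fluorescence range over baseline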
HEK293 MPD ctr 2-1 = parental HEK293 nonspecific activity of TRPC6 inhibitors, second screen. shares compounds with TRPC6 inhibitor. parental HEK293 membrane potential dye fluorescence; maximal acetylcholine challenge after compound addition. signal change vs control, % at 10 µM. 920 compounds, 31% hits. AID 2779;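 active means membrane potential signal moving either way by over 3 SD of the maximum-effect control, in both duplicate plates, meaning non-specific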
HEK293 MPD ctr-1 = counter-screen for TRPC6 inhibitors: effect in parental HEK293 cells; membrane potential signal change, % at 10 µM; shares compounds with TRPC6 inhibitor; parental HEK293 membrane potential dye fluorescence; 920 compounds, 60% hits; AID 2780;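 active means membrane potential signal shifting up or down by more than 3 SD of buffer-only wells, on both duplicate plates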
HEK293 MPD ctr-2 = counter-screen for TRPC6 modulators: effect in parental HEK293 cells. membrane potential signal change, % at 10 µM. shares compounds with TRPC6 inhibitor. membrane potential dye fluorescence. 2,400 compounds, 51% hits;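 active means membrane potential signal moves up or down beyond 5 SD from buffer-only wells, on both duplicate plates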
HEK293 MPD ctr 2-2 = parental HEK293 nonspecific activity of TRPC6 modulators, second screen; shares compounds with TRPC6 inhibitor; membrane potential dye fluorescence; after compound, maximal acetylcholine stimulation; inhibition, % at 10 µM; 2,400 compounds, 14% hits;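 active means membrane potential signal drops by more than 5 SD from the mean control signal, in both duplicate plates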;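 further: plate controls were acetylcholine ECmax control wells for no effect and buffer only wells for full effect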
TRPC4 ctr mod = selectivity of TRPC6 modulators against mouse TRPC4. percent change from control (negative = decrease, positive = increase), % at 10 µM. shares compounds with TRPC6 inhibitor. HEK293 TRPC4/mu-opioid, membrane potential fluorescence. 2,400 compounds, 69% hits;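 active means membrane potential signal moved up or down beyond 5 SD of buffer control wells, in both duplicate plates, actives on both sides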;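 further: plate controls were assay buffer wells for no effect and DAMGO maximal-effect wells for full effect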
TRPC4 ctr inh 2 = mouse TRPC4 off-target activity of TRPC6 modulators, second screen | shares compounds with TRPC6 inhibitor | HEK293 TRPC4/mu-opioid, membrane potential dye fluorescence; stimulated with maximal-effect DAMGO | inhibition, % at 10 µM | 2,400 compounds, 55% hits | AID 488928;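 active means drop in membrane potential signal beyond 5 SD of the control wells in both duplicate plates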;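 further: TRPC4 counter screen for TRPC6 hits run under conditions tuned for TRPC6 not TRPC4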
TRPC6 block conf = confirmation of mouse TRPC6 inhibitors; shares compounds with TRPC6 inhibitor; HEK293-TRPC6, membrane potential dye, ACh-evoked depolarization; inhibition, % at 10 µM; 3,300 compounds, 43% hits; AID 488960;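 active means fluorescence ratio falls more than 5 SD below the full-stimulation control mean, in both duplicate runs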;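 further: integrated fluorescence ratio of peak minus minimum over baseline after agonist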
TRPC6 act conf = mouse TRPC6 activator confirmation; HEK293-TRPC6 membrane potential dye fluorescence, FDSS; activation, % at 10 µM; shares compounds with TRPC6 inhibitor; 2,800 compounds, 11% hits;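 active means ratio signal rise beyond 5 SD above unstimulated control wells' mean, seen in both duplicate runs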;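 further: plate controls were buffer EC0 wells for no effect and acetylcholine ECmax response for full effect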
Active calls of the source: *.

Results for C/C(=N\Nc1ccc2nncn2n1)c1ccccn1 ?
TRPC6 act: inactive; TRPC4 act: inactive; TRPC4 PAM: inactive; TRPC6 inhibitor: -7.4*; TRPC4 block: inactive; TRPC4 spec 2: 71%*; TRPC4 spec: -36%*; HEK293 MPD ctr 2-1: inactive; HEK293 MPD ctr-1: -522%*; TRPC6 block conf: 84%*; TRPC6 act conf: inactive

Results for Cn1cnc(S(=O)(=O)N2CCN(c3ccc(Cl)cc3)CC2)c1 ?
TRPC6 act: inactive; TRPC4 act: inactive; TRPC4 PAM: inactive; TRPC6 inhibitor: inactive; TRPC4 block: inactive

What do the screens show for `CN(C)c1ccc(N=Nc2ccccc2C(=O)OCC(=O)NCC2CCCCC2)cc1`?
TRPC6 act: inactive; TRPC4 act: inactive; TRPC4 PAM: inactive; TRPC6 inhibitor: inactive; TRPC4 block: inactive

What do the screens show for `CC(CN1c2ccccc2Sc2ccccc21)N(C)C` (configuration not stated)?
TRPC6 act: inactive; TRPC4 act: inactive; TRPC4 PAM: inactive; TRPC6 inhibitor: -6.1*; TRPC4 block: inactive; HEK293 MPD ctr-2: inactive; HEK293 MPD ctr 2-2: 94%*; TRPC4 ctr mod: 8.0%*; TRPC4 ctr inh 2: 32%*; TRPC6 block conf: 72%*; TRPC6 act conf: inactive

How did Cc1ccc(Nc2cc(C)nc(-c3ccccc3)n2)cc1 do in these assays?
TRPC6 act: inactive; TRPC4 act: inactive; TRPC4 PAM: inactive; TRPC6 inhibitor: inactive; TRPC4 block: inactive

Results for O=C(Cn1c(-c2ccccc2)c[n+]2ccsc12)c1ccc([N+](=O)[O-])cc1 ?
TRPC6 act: inactive; TRPC4 act: 50*; TRPC4 PAM: inactive; TRPC6 inhibitor: -5.3*; TRPC4 block: -7*; HEK293 MPD ctr-2: -198%*; HEK293 MPD ctr 2-2: inactive; TRPC4 ctr mod: 35%*; TRPC4 ctr inh 2: 90%*; TRPC6 block conf: inactive; TRPC6 act conf: inactive

How did Cc1ccc([N+](=O)[O-])cc1N=Nc1c(-c2ccc([N+](=O)[O-])cc2)[nH]n(C(N)=S)c1=O do in these assays?
TRPC6 act: inactive; TRPC4 act: inactive; TRPC4 PAM: inactive; TRPC6 inhibitor: -6.4*; TRPC4 block: inactive; HEK293 MPD ctr-2: inactive; HEK293 MPD ctr 2-2: inactive; TRPC4 ctr mod: inactive; TRPC4 ctr inh 2: 48%*; TRPC6 block conf: 48%*; TRPC6 act conf: inactive

Results for CCN1CCN(CCCNC(=O)c2ccc3c(c2)N(Cc2ccc(C)cc2)CCS3)CC1 ?
TRPC6 act: inactive; TRPC4 act: inactive; TRPC4 PAM: inactive; TRPC6 inhibitor: -5.2*; TRPC4 block: inactive; HEK293 MPD ctr-2: inactive; HEK293 MPD ctr 2-2: inactive; TRPC4 ctr mod: inactive; TRPC4 ctr inh 2: 74%*; TRPC6 block conf: 57%*; TRPC6 act conf: inactive

What do the screens show for `N=c1c2c(-c3ccccc3)c(-c3ccccc3)n(Cc3ccco3)c2ncn1CCN1CCOCC1`?
TRPC6 act: inactive; TRPC4 act: inactive; TRPC4 PAM: inactive; TRPC6 inhibitor: -9.9*; TRPC4 block: inactive; TRPC4 spec 2: 40%*; TRPC4 spec: 3.4%*; HEK293 MPD ctr 2-1: 208%*; HEK293 MPD ctr-1: 8.2%*; TRPC6 block conf: inactive; TRPC6 act conf: inactive

Results for CCOCCCNC(=S)N1C2CCC1CC(NC(=O)Nc1ccc(C(=O)OCC)cc1)C2 (configuration not stated) ?
TRPC6 act: inactive; TRPC4 act: inactive; TRPC4 PAM: inactive; TRPC6 inhibitor: -7.2*; TRPC4 block: inactive; HEK293 MPD ctr-2: inactive; HEK293 MPD ctr 2-2: inactive; TRPC4 ctr mod: inactive; TRPC4 ctr inh 2: inactive; TRPC6 block conf: 66%*

What do the screens show for `CCOc1ccccc1C(=O)N1CCN(c2cccc(Cl)c2)CC1`?
TRPC6 act: inactive; TRPC4 act: inactive; TRPC4 PAM: inactive; TRPC6 inhibitor: inactive; TRPC4 block: inactive

Results for Cc1ccc(-c2nc(CN3CCCCC3)cc(CN3CCCCC3)c2O)cc1 ?
TRPC6 act: inactive; TRPC4 act: inactive; TRPC4 PAM: inactive; TRPC6 inhibitor: inactive; TRPC4 block: inactive

What do the screens show for `CN1CCN(c2ccccc2NC(=O)c2ccc(N3CCCCC3)c([N+](=O)[O-])c2)CC1`?
TRPC6 act: inactive; TRPC4 act: inactive; TRPC4 PAM: inactive; TRPC6 inhibitor: -6.2*; TRPC4 block: inactive; HEK293 MPD ctr-2: -121%*; HEK293 MPD ctr 2-2: inactive; TRPC4 ctr mod: -31%*; TRPC4 ctr inh 2: 76%*; TRPC6 block conf: 44%*; TRPC6 act conf: inactive

What do the screens show for `O=C(Nc1nc2ccccc2n1CCN1CCCCC1)c1ccco1`?
TRPC6 act: inactive; TRPC4 act: inactive; TRPC4 PAM: inactive; TRPC6 inhibitor: -7.9*; TRPC4 block: inactive; TRPC4 spec 2: 48%*; TRPC4 spec: -18%*; HEK293 MPD ctr 2-1: inactive; HEK293 MPD ctr-1: -264%*; TRPC6 block conf: inactive; TRPC6 act conf: inactive
